# ChEMBL document CHEMBL5058577, “EUbOPEN Chemogenomics Library 2 (Multiplex)” (2022)
# Test system: Fibroblast
# Assay: Multiplex assay against human fibroblast
# Assay type: toxicity, cell-based
# Procedure, shortened: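 On a CQ1 microscope at 37°C and 5% CO2, live cells were imaged after compound addition. They had been stained at seeding with Hoechst33342, BioTracker Green Microtubule Cytoskeleton Dye, MitoTracker Red and Annexin V Alexa Fluor 680. CellPathfinder machine-learning gating assigned cells to Hoechst high-intensity objects or normal cells, normal cells to healthy, pyknosed or fragmented nuclei, and pyknosed cells to mitotic or apoptotic. Tubulin, mitochondrial-mass and membrane-permeability phenotypes are per cents of healthy-nucleus cells.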
# [1] = 12 h, 1 µM, compound concentration 1 uM, replicate 1
# [2] = 12 h, 1 µM, compound concentration 1 uM, replicate 2
# [3] = 12 h, 10 µM, compound concentration 10 uM, replicate 1
# [4] = 12 h, 10 µM, compound concentration 10 uM, replicate 2
# [5] = 24 h, 1 µM, compound concentration 1 uM, replicate 1
# [6] = 24 h, 1 µM, compound concentration 1 uM, replicate 2
# [7] = 24 h, 10 µM, compound concentration 10 uM, replicate 1
# [8] = 24 h, 10 µM, compound concentration 10 uM, replicate 2
# [9] = 48 h, 1 µM, compound concentration 1 uM, replicate 1
# [10] = 48 h, 1 µM, compound concentration 1 uM, replicate 2
# [11] = 48 h, 10 µM, compound concentration 10 uM, replicate 1
# [12] = 48 h, 10 µM, compound concentration 10 uM, replicate 2
structure (smiles),measurement,setting,value
COCCCN1CCC(NC(=O)c2cc(Cl)c(N)c3c2OCC3)CC1 [PRUCALOPRIDE],Population Apoptotic (%),[1],33%
same,Population Fragmented Nuclei (%),[1],20%
same,Population Healthy Nuclei (%),[1],62%
same,Population Hoechst High Intensity Objects (%),[1],3%
same,Population Membrane Permeable-Phenotype (%),[1],0%
same,Population Mitochondria Different-Phenotype (%),[1],3%
same,Population Mitotic Cells (%),[1],66%
same,Population Normal (%),[1],96%
same,Population Pyknosed Nuclei (%),[1],16%
same,Population Tubulin-Different-Phenotype (%),[1],30%
same,Total Cell Count,[1],132
same,Population Apoptotic (%),[2],48%
same,Population Fragmented Nuclei (%),[2],31%
same,Population Healthy Nuclei (%),[2],48%
same,Population Hoechst High Intensity Objects (%),[2],4%
same,Population Membrane Permeable-Phenotype (%),[2],5%
same,Population Mitochondria Different-Phenotype (%),[2],8%
same,Population Mitotic Cells (%),[2],52%
same,Population Normal (%),[2],95%
same,Population Pyknosed Nuclei (%),[2],20%
same,Population Tubulin-Different-Phenotype (%),[2],51%
same,Total Cell Count,[2],130
same,Population Apoptotic (%),[3],30%
same,Population Fragmented Nuclei (%),[3],12%
same,Population Healthy Nuclei (%),[3],66%
same,Population Hoechst High Intensity Objects (%),[3],0%
same,Population Membrane Permeable-Phenotype (%),[3],1%
same,Population Mitochondria Different-Phenotype (%),[3],7%
same,Population Mitotic Cells (%),[3],70%
same,Population Normal (%),[3],99%
same,Population Pyknosed Nuclei (%),[3],20%
same,Population Tubulin-Different-Phenotype (%),[3],31%
same,Total Cell Count,[3],144
same,Population Apoptotic (%),[4],35%
same,Population Fragmented Nuclei (%),[4],28%
same,Population Healthy Nuclei (%),[4],46%
same,Population Hoechst High Intensity Objects (%),[4],11%
same,Population Membrane Permeable-Phenotype (%),[4],7%
same,Population Mitochondria Different-Phenotype (%),[4],3%
same,Population Mitotic Cells (%),[4],64%
same,Population Normal (%),[4],88%
same,Population Pyknosed Nuclei (%),[4],25%
same,Population Tubulin-Different-Phenotype (%),[4],55%
same,Total Cell Count,[4],153
same,Population Apoptotic (%),[5],48%
same,Population Fragmented Nuclei (%),[5],20%
same,Population Healthy Nuclei (%),[5],57%
same,Population Hoechst High Intensity Objects (%),[5],2%
same,Population Membrane Permeable-Phenotype (%),[5],0%
same,Population Mitochondria Different-Phenotype (%),[5],3%
same,Population Mitotic Cells (%),[5],51%
same,Population Normal (%),[5],97%
same,Population Pyknosed Nuclei (%),[5],21%
same,Population Tubulin-Different-Phenotype (%),[5],25%
same,Total Cell Count,[5],136
same,Population Apoptotic (%),[6],72%
same,Population Fragmented Nuclei (%),[6],36%
same,Population Healthy Nuclei (%),[6],49%
same,Population Hoechst High Intensity Objects (%),[6],7%
same,Population Membrane Permeable-Phenotype (%),[6],7%
same,Population Mitochondria Different-Phenotype (%),[6],4%
same,Population Mitotic Cells (%),[6],27%
same,Population Normal (%),[6],92%
same,Population Pyknosed Nuclei (%),[6],14%
same,Population Tubulin-Different-Phenotype (%),[6],50%
same,Total Cell Count,[6],138
same,Population Apoptotic (%),[7],63%
same,Population Fragmented Nuclei (%),[7],10%
same,Population Healthy Nuclei (%),[7],74%
same,Population Hoechst High Intensity Objects (%),[7],6%
same,Population Membrane Permeable-Phenotype (%),[7],1%
same,Population Mitochondria Different-Phenotype (%),[7],6%
same,Population Mitotic Cells (%),[7],36%
same,Population Normal (%),[7],93%
same,Population Pyknosed Nuclei (%),[7],15%
same,Population Tubulin-Different-Phenotype (%),[7],30%
same,Total Cell Count,[7],128
same,Population Apoptotic (%),[8],30%
same,Population Fragmented Nuclei (%),[8],24%
same,Population Healthy Nuclei (%),[8],57%
same,Population Hoechst High Intensity Objects (%),[8],5%
same,Population Membrane Permeable-Phenotype (%),[8],11%
same,Population Mitochondria Different-Phenotype (%),[8],3%
same,Population Mitotic Cells (%),[8],69%
same,Population Normal (%),[8],94%
same,Population Pyknosed Nuclei (%),[8],18%
same,Population Tubulin-Different-Phenotype (%),[8],56%
same,Total Cell Count,[8],148
same,Population Apoptotic (%),[9],50%
same,Population Fragmented Nuclei (%),[9],25%
same,Population Healthy Nuclei (%),[9],60%
same,Population Hoechst High Intensity Objects (%),[9],4%
same,Population Membrane Permeable-Phenotype (%),[9],2%
same,Population Mitochondria Different-Phenotype (%),[9],3%
same,Population Mitotic Cells (%),[9],50%
same,Population Normal (%),[9],95%
same,Population Pyknosed Nuclei (%),[9],14%
same,Population Tubulin-Different-Phenotype (%),[9],38%
same,Total Cell Count,[9],146
same,Population Fragmented Nuclei (%),[10],36%
same,Population Healthy Nuclei (%),[10],49%
same,Population Hoechst High Intensity Objects (%),[10],2%
same,Population Membrane Permeable-Phenotype (%),[10],3%
same,Population Mitochondria Different-Phenotype (%),[10],6%
same,Population Normal (%),[10],97%
same,Population Pyknosed Nuclei (%),[10],13%
same,Population Tubulin-Different-Phenotype (%),[10],53%
same,Total Cell Count,[10],132
same,Population Apoptotic (%),[11],64%
same,Population Fragmented Nuclei (%),[11],22%
same,Population Healthy Nuclei (%),[11],66%
same,Population Hoechst High Intensity Objects (%),[11],2%
same,Population Membrane Permeable-Phenotype (%),[11],1%
same,Population Mitochondria Different-Phenotype (%),[11],6%
same,Population Mitotic Cells (%),[11],35%
same,Population Normal (%),[11],97%
same,Population Pyknosed Nuclei (%),[11],10%
same,Population Tubulin-Different-Phenotype (%),[11],38%
same,Total Cell Count,[11],136
same,Population Apoptotic (%),[12],62%
same,Population Fragmented Nuclei (%),[12],34%
same,Population Healthy Nuclei (%),[12],48%
same,Population Hoechst High Intensity Objects (%),[12],6%
same,Population Membrane Permeable-Phenotype (%),[12],7%
same,Population Mitochondria Different-Phenotype (%),[12],7%
same,Population Mitotic Cells (%),[12],37%
same,Population Normal (%),[12],93%
same,Population Pyknosed Nuclei (%),[12],17%
same,Population Tubulin-Different-Phenotype (%),[12],57%
same,Total Cell Count,[12],146
